Screening results from PubChem.
Only some compounds are listed: those with a hit (about 3.8% of all), similar ones and a draw of the others.
T cell HTS – T cell immune modulation candidate; 2C CD8+ T cell-vesicle binding, flow cytometry; stronger effect = lower value; response (vesicle binding), % at 7 µM; hit rate 0.068% among 330,000;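 active = response, share of CD8 T cells binding vesicles, and their 90th percentile fluorescence all below set limits, cut at about 80% in these data, passing the limit was not always enough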;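 also: values below 100% mean blocked vesicle binding to the CD8+ T cells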
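Assay system: 2C TCR transgenic mouse naive CD8+ T cells, MACS-purified | Read-out: CD8+ gate FL2 mean fluorescence as % of same-row positive control | Signal: High-throughput flow cytometry with anti-B7-1 and anti-CD8 staining | Timing: Binding step 1.5 h, 37 °C, antibody labelling 20 min, ice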
Exocytosis inh – blocks lytic granule exocytosis | hit rate 0.66% among 360,000 | TALL-104 LAMP-1 surface exposure, flow cytometry; cells stimulated with thapsigargin and PMA | inhibition, % at 10 µM;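 active = inhibition above about 55%, limit read from the data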
V-ATPase pH – yeast V-ATPase proton transport regulation by pHLuorin; hit rate 0.37% among 350,000; S. cerevisiae, pHLuorin cytosolic pH fluorescence; response, % at 10 µM; AID 504577; in the data active = response mostly above about 7.3%, no sharp cut-off; inactive = mostly below about 5.4%; also: actives read high
rCAG binder – molecules binding r(CAG) RNA repeats. inhibition, % at 3 µM. r(CAG) RNA repeat, TO-PRO-1 dye displacement fluorescence. hit rate 1.3% among 370,000;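 active = inhibition above the plate cutoff, the mean of all test compounds on that plate plus 3 SD, cut at about 35% in these data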;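 also: 0% = DMSO alone and 100% = 100 µM mitoxantrone as full dye displacement; higher means more dye released from RNA so lower well fluorescence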
B2AR ag – activates human beta-2 adrenergic receptor causing internalization. P07550. Am2.2-beta2AR cells, FAP receptor internalization, flow cytometry. response, % (test concentration not listed). hit rate 0.43% among 340,000;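 active = response above a set limit, near 3 SD of response in nonfluorescent compounds, cut at about 42% in these data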
Target sequence (P07550 whole entry, looked up): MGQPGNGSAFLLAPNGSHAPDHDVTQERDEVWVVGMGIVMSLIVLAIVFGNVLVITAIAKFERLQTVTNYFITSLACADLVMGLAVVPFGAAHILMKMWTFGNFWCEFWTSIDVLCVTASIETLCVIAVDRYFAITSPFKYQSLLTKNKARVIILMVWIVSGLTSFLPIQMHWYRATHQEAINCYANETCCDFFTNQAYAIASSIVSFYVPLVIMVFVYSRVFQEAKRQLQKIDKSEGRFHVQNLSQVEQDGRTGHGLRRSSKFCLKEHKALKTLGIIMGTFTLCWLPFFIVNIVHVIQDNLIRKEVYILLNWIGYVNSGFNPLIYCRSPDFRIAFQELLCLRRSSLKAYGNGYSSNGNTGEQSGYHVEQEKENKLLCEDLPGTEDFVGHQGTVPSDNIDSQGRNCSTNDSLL
MPTP block – inhibitors of mitochondrial permeability transition pore | hit rate 1.4% among 360,000 | inhibition, % at 10 µM | isolated mouse mitochondria, Ca2+ swelling absorbance, 30 min;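 active = inhibition of 50% or more, scaled per plate between neutral and stimulator controls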;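 also: 0% = DMSO wells given calcium and 100% = 1 mM EGTA wells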
MPTP counter – mitochondrial membrane potential, counter-screen. shares compounds with MPTP block. inhibition, % at 10 µM. isolated mitochondria, Rhodamine 123 fluorescence. hit rate 78% among 5,000; in the data active = inhibition above about 22%;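 also: 0% = DMSO vehicle and 100% = positive control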
* hit, by the source's call.

`O=C(Nc1ccc([N+](=O)[O-])cc1)/C(=C/c1cccc([N+](=O)[O-])c1)NC(=O)C1CCCCC1` gave T cell HTS 203, Exocytosis inh -1, V-ATPase pH -3, rCAG binder 7, B2AR ag 0, MPTP block 98* and MPTP counter 75*.
Oc1ccc(Oc2ccc(Oc3ccc(O)cc3)cc2)cc1 was read as T cell HTS 189, Exocytosis inh 8, V-ATPase pH 2, rCAG binder 1, B2AR ag -1, MPTP block 62* and MPTP counter 80*.
Screening C#CCCC(=O)O[C@H]1CCC[C@@]2(C(=O)N(Cc3ccccc3)c3ccccc32)[C@H]1NC(=O)CCc1ccccc1 returned rCAG binder 3.
For C#CCNC(=O)C[C@H]1C[C@@]2(C(=O)OC)C(=C[C@H](COCc3ccccc3)O[C@@H]2C)N(Cc2ccc3c(c2)OCO3)C1=O the results were rCAG binder 2.
`Cc1sc2ncnc(N3CCN(S(=O)(=O)c4ccc(Br)cc4)CC3)c2c1C` gave T cell HTS 276, Exocytosis inh 5, V-ATPase pH -1, rCAG binder 3, B2AR ag 3, MPTP block 93* and MPTP counter 110*.
`CC(C)c1ccc(NC(=S)Nc2ccc(OC(F)(F)F)cc2)cc1` gave T cell HTS 636, Exocytosis inh 0, V-ATPase pH 1, rCAG binder 0, B2AR ag 9, MPTP block 90* and MPTP counter 90*.
For ClC(Cl)c1nnc(-c2ccccc2)c(-c2c[nH]c3ccccc23)n1 the results were T cell HTS 248, Exocytosis inh 0, V-ATPase pH 0, rCAG binder 3, B2AR ag 8, MPTP block 52* and MPTP counter 47*.
Screening O=C(CCN1C(=O)/C(=C/c2ccc(Cl)cc2)SC1=S)NCCCn1ccnc1 returned T cell HTS 362, Exocytosis inh 7, V-ATPase pH 3, rCAG binder 2, B2AR ag -21, MPTP block 60* and MPTP counter 72*.
`O=C(Nc1nc(-c2cccs2)c(C(=O)C(F)(F)F)s1)c1ccccc1` gave T cell HTS 256, Exocytosis inh 42, V-ATPase pH -4, rCAG binder 14, B2AR ag -1, MPTP block 88* and MPTP counter 98*.
For Cc1csc2c(N3CCN(S(=O)(=O)c4ccc(Cl)cc4)CC3)ncnc12 the results were T cell HTS 411, Exocytosis inh 6, V-ATPase pH -5, rCAG binder 3, B2AR ag -7, MPTP block 67* and MPTP counter 21*.
Screening CCN(CC)S(=O)(=O)c1cc(C(=O)OCC(=O)c2ccc3c(c2)NC(=O)CO3)ccc1Cl returned T cell HTS 424, Exocytosis inh 0, V-ATPase pH -1, rCAG binder 4, B2AR ag 9, MPTP block 85* and MPTP counter 59*.
Cc1nc2ccc(NC(=O)c3ccc(F)cc3F)cc2c(=O)[nH]1 was read as rCAG binder 1.
`CCCCCCCCN1CCS(=O)(=O)N(Cc2ccc(OC)cc2)C(C(=O)OC)C1` (configuration not stated) gave rCAG binder 2.
O=C(/C=C\c1ccccc1[N+](=O)[O-])Nc1ccccc1 was read as T cell HTS 155, Exocytosis inh -2, V-ATPase pH -4, rCAG binder 0, B2AR ag -1 and MPTP block 1.
For CCCCC(CC)CO (configuration not stated) the results were T cell HTS 622, Exocytosis inh 1, V-ATPase pH 3, rCAG binder 0, B2AR ag 4 and MPTP block -1.
Screening O=S1(=O)c2ccccc2-c2c(nnn2CC2CCCCC2)CN1C1CC1 returned rCAG binder 2.
O=C(Cn1cc(COc2ccc(C(=O)c3ccccc3)cc2)nn1)c1ccc(O)cc1 was read as Exocytosis inh -4, V-ATPase pH 1, rCAG binder 14, B2AR ag 4 and MPTP block -1.
Screening O=C1c2ccccc2C(=O)N1OS(=O)(=O)c1ccccc1 returned T cell HTS 333.
For Cc1c[nH]c2cccc(-c3c(Cl)cccc3Cl)c12 the results were rCAG binder 7.
CCCCNc1c(-c2ccc(Sc3ccc(OC)cc3)cc2)nc2cc(C)ccn12 was read as T cell HTS 227, Exocytosis inh -6, V-ATPase pH 8, rCAG binder -2, B2AR ag 12, MPTP block 60* and MPTP counter 97*.
For CC(C)NC(=O)c1sc(=S)n2c1[nH]c(=O)c1ccc(C(=O)NCCc3ccc(Cl)cc3)cc12 the results were T cell HTS 59, Exocytosis inh 0, V-ATPase pH -5, rCAG binder 4, B2AR ag 14 and MPTP block 49.
CCC(C)N(C(=O)CSc1nnc(-c2cccnc2)n1C1CCCCC1)C(C)CC (configuration not stated) was read as rCAG binder -2.
Screening Cc1ccccc1C(=O)N[C@H](C(=O)N1CCC[C@H]1C(=O)NC1CCCC1)C1CCCCC1 returned rCAG binder -1.
For CCN(CC)C(=O)c1ccc(S(=O)(=O)N2CCC(c3nc4ccccc4s3)CC2)cc1 the results were T cell HTS 344, Exocytosis inh -3, V-ATPase pH -2, rCAG binder -2, B2AR ag -3, MPTP block 89* and MPTP counter 94*.
`COc1ccc2cc(/C=C3\SC(=S)NC3=O)c(N3CCOCC3)nc2c1` gave T cell HTS 374, Exocytosis inh -1, V-ATPase pH 3, rCAG binder 65*, B2AR ag 19, MPTP block 80* and MPTP counter 72*.
For CC(C)C[C@H](NC(=O)OC(C)(C)C)c1nnc(SCC(=O)Nc2ccc(Br)cc2)o1 the results were T cell HTS 470, Exocytosis inh 0, V-ATPase pH 1, rCAG binder -5, B2AR ag 11, MPTP block 66* and MPTP counter 70*.
`C[C@@H]1COc2cc(Br)ccc2S(=O)(=O)N1Cc1cn(Cc2ccc(Cl)cc2)nn1` gave rCAG binder 4.
For COc1ccc(NC(=O)c2ccc(-c3ccc(-c4noc(C)n4)cc3C)cc2)cc1N1CCN(C)CC1 the results were T cell HTS 789, Exocytosis inh 44, V-ATPase pH 2, rCAG binder 3, B2AR ag 11, MPTP block 81* and MPTP counter -19.
